Measured values taken from ChEMBL document CHEMBL3813617, “An alternative route to the arylvinyltriazole nucleosides” (Bioorg Med Chem Lett, 2016).
Activity calls are given as the source filed them. The calls are words filed in the database; no cut-off is given here.

Legend:
[1] = Cytotoxicity against African green monkey Vero E6 cells; type: cell-based; conditions: chlorocebus sabaeus
In short: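 Cytotoxicity measured in Vero cells, […]; CC50 derived.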

[2] = test system: Human alphaherpesvirus 1; assay: Antiviral activity against Herpes simplex virus type 1 L2 infected in African green monkey Vero E6 cells assessed as reduction of virus-induced cytopathic effect; type: functional, organism-based; conditions: Human alphaherpesvirus 1, L2, Vero
[3] = Cytotoxicity against African green monkey Vero E6 cells up to 2 mM; type: cell-based; conditions: chlorocebus sabaeus
[4] = test system: Vero; assay: Antiviral activity against Influenza A H5N1 virus (A/duck/Novosibirsk/56/05) infected in African green monkey Vero cells assessed as reduction of virus-induced cytopathic effect; type: functional, cell-based; conditions: Influenza A virus (A/duck/Novosibirsk/56/2005(H5N1))
[5] = test system: Hepatitis C virus; assay: Antiviral activity against Hepatitis C virus infected in African green monkey Vero cells assessed as reduction of virus-induced cytopathic effect; type: functional, organism-based, Hepacivirus hominis

Row | Structure (SMILES) | CC50 [1] | IC50 [2] | Activity [3] | Activity [4] | IC50 [5]
1 | NC(=O)c1ncn([C@@H]2O[C@H](CO)[C@@H](O)[C@H]2O)n1 [RIBAVIRIN] | 0.3 µM | 10 µM | – | – | –
2 | NC(=O)c1nc(/C=C/c2ccccc2F)n([C@@H]2O[C@H](CO)[C@@H](O)[C@H]2O)n1 (mixture of isomers) | – | – | Non-toxic | inactive | –
3 | NC(=O)c1nc(/C=C/c2ccc(C(F)(F)F)cc2)n([C@@H]2O[C@H](CO)[C@@H](O)[C@H]2O)n1 | – | – | – | – | 0.09 µM
4 | NC(=O)c1nc(/C=C/c2ccc(F)cc2)n([C@@H]2O[C@H](CO)[C@@H](O)[C@H]2O)n1 | 3.4 µM | – | – | inactive | –
5 | NC(=O)c1nc(/C=C\c2ccc(F)cc2)n([C@@H]2O[C@H](CO)[C@@H](O)[C@H]2O)n1 | – | – | Non-toxic | inactive | –
6 | NC(=O)c1nc(/C=C\c2ccc(C(F)(F)F)cc2)n([C@@H]2O[C@H](CO)[C@@H](O)[C@H]2O)n1 | – | – | Non-toxic | inactive | –
7 | NC(=O)c1nc(/C=C/c2cccc(F)c2)n([C@@H]2O[C@H](CO)[C@@H](O)[C@H]2O)n1 | – | 6.9 µM | Non-toxic | inactive | –
8 | NC(=O)c1nc(/C=C\c2cccc(F)c2)n([C@@H]2O[C@H](CO)[C@@H](O)[C@H]2O)n1 | – | – | Non-toxic | inactive | –
